Structures can show the parent of a compound that is named as a salt.
Experiments:
HeLa = assay: Cytotoxic activity against human HeLa cells by MTT method; assay type: functional, cell-based
In short: (§1)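 MTT assay on the cancer cell line. IC50 taken as the concentration that cuts absorbance to 50% of control. Values are means of three independent experiments.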

HepG2 = assay: Cytotoxic activity against human HepG2 cells by MTT method; assay type: functional, cell-based; in short: as §1
[1] = Cytotoxic activity against human H460 cells by MTT method; assay type: functional, cell-based; conditions: NCI-H460; in short: as §1
[2] = Cytotoxic activity against human BGC823 cells by MTT method; assay type: functional, cell-based; conditions: BGC-823; in short: as §1
HCT-116 = assay: Cytotoxic activity against human HCT116 cells by MTT method; assay type: functional, cell-based; in short: as §1
[3] = Inhibition of Saccharomyces cerevisiae alpha-glucosidase pre-incubated for 10 mins at 25 degC before addition of p-nitrophenyl-alpha-D-glucopyranoside substrate by UV absorption based assay
In short: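 Yeast α-glucosidase at 1.0 U/mL in 0.1 M K3PO4 buffer, pH 6.9, mixed with test compound in DMSO. Preincubated 10 min at 25 °C, then started with PNPG (5.0 mM solution in the same buffer). A405 was read at once and again after 5 min at 25 °C. ΔA was compared with a DMSO control to give % inhibition and IC50, as means of three independent experiments.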

Structure (SMILES)	IC50 [3] [µM]	IC50 (HeLa) [µM]	IC50 (HepG2) [µM]	IC50 [1] [µM]	IC50 [2] [µM]	IC50 (HCT-116) [µM]
CC(C)C1=C[C@]23Oc4c(C(C)C)cc5c(c4O[C@@]2(C(=O)C1=O)C12COC3C[C@H]1C(C)(C)C[C@H](O)C2)C12COC5C[C@H]1C(C)(C)C[C@H](O)C2 (stereo not given in full)	> 1000	5.2	5.2	8.5	4.8	6.3
CC(C)c1cc2c(c(O)c1O)[C@]13CO[C@H]2C[C@H]1C(C)(C)C[C@H](O)C3	> 1000	> 10	> 10	> 10	> 10	> 10
CC(=O)O[C@@H]1C(=O)C=C(C)[C@@H]2CC3=C(C)C(=O)O[C@@]3(O)C[C@@]12C	> 1000	> 10	> 10	> 10	> 10	> 10
CC1=CC(=O)[C@@H](O)[C@]2(C)C[C@]3(O)OC(=O)C(C)=C3C[C@@H]12	568	> 10	> 10	> 10	> 10	> 10
CC(=O)O[C@@H]1C(=O)C=C(C)[C@]2(O)CC3=C(C)C(=O)O[C@@]3(O)C[C@@]12C	300	> 10	> 10	> 10	> 10	> 10
COc1cccc2c1C(=O)c1c(O)c3c(c(O)c1C2=O)C[C@@](O)(C(=O)CO)C[C@@H]3O[C@H]1C[C@H](N)[C@H](O)[C@H](C)O1 [DOXORUBICIN HYDROCHLORIDE]	–	0.72	0.24	0.24	0.76	–

More lines, main results first:

IC50 [3] [µM]	Structure (SMILES)	IC50 (HeLa) [µM]	IC50 (HepG2) [µM]	IC50 [1] [µM]	IC50 [2] [µM]	IC50 (HCT-116) [µM]
> 1000	CC(C)C1=CC2=C(C(=O)C1=O)[C@]13CO[C@H]2C[C@H]1C(C)(C)C[C@H](O)C3	> 10	> 10	> 10	> 10	7.3
> 1000	CC(C)C1=C[C@@]23Oc4c(C(C)C)cc5c(c4O[C@]2(C(=O)C1=O)C12COC3C[C@H]1C(C)(C)C[C@H](O)C2)C12COC5C[C@H]1C(C)(C)C[C@H](O)C2 (stereo not given in full)	> 10	> 10	> 10	> 10	> 10
> 1000	CC(=O)O[C@H]1C[C@@H](O)[C@@]2(C)C[C@@]3(O)OC(=O)C(C)=C3C[C@@H]2[C@H]1C	> 10	> 10	> 10	> 10	> 10
> 1000	CC(=O)O[C@@H]1C[C@H](O)[C@H](C)[C@H]2CC3=C(C)C(=O)O[C@]3(O)C[C@@]21C	> 10	> 10	> 10	> 10	> 10
> 1000	CC1=C2C[C@@H]3[C@@H](C)[C@@H](O)C[C@@H](O)[C@@]3(C)C[C@@]2(O)OC1=O	> 10	> 10	> 10	> 10	> 10
169	C[C@H]1O[C@H](O[C@H]2[C@H](O)[C@@H](O)[C@@H](O[C@H]3[C@H](O)[C@@H](O)C(O)O[C@@H]3CO)O[C@@H]2CO)[C@H](O)[C@@H](O)[C@@H]1N[C@H]1C=C(CO)[C@@H](O)[C@H](O)[C@H]1O (stereo not given in full) [ACARBOSE]	–	–	–	–	–
